Test results as given in article PMC11078769 (Heliyon, 2024).

What was measured:
[1] = system: L. monocytogenes ATCC 19115; assay: Inhibition of biofilm formation, crystal violet; assay type: cell-based, Listeria monocytogenes; conditions: sodium lactate at 5 % (positive control); 37 °C, 24 h, crystal violet A570
In short: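 Test compound stock mixed with L. monocytogenes at 10^6 CFU/mL to final 2, 4 and 8 μg/mL, grown in microplate wells. Phosphate buffer (pH 7.0) served as negative control. Planktonic cells removed, wells washed twice with phosphate buffer, then stained 30 min with 0.1 % crystal violet and rinsed. Bound dye eluted with 95 % ethanol. Run in triplicate.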

L. monocytogenes = conditions: as reported; cited from earlier work
CCDC18Co human cells = conditions: 0.27 to 27 μmol/L; cited from earlier work
[2] = system: defibrinated erythrocytes; conditions: enterocin AS-48 at 5–20 μmol/L; cited from earlier work
MCF10A human cells = conditions: 0.27 to 27 μmol/L; cited from earlier work

Molecule	inhibition rate of biofilm formation [1]	MIC (L. monocytogenes)	Cytotoxicity (CCDC18Co human cells)	percent hemolysis [2]	Cytotoxicity (MCF10A human cells)
CC(O)C(=O)[O-].[Na+] (centres unmarked) [sodium lactate]	54.36%	–	–	–	–
enterocin AS-48	–	0.1 µg/mL	no cytotoxicity	3%–22.6	no cytotoxicity
